Measured values of several laboratories.
Each line is one published result; the experiments were not run side by side.
Target: Mitogen-activated protein kinase 1 (MAPK1, Homo sapiens, UniProt P28482)

Compound | observed | method | tested at | remaining binding
C[C@@H]1CN(c2cc(-c3n[nH]c4ccc(OC5(C)CC5)cc34)ncn2)C[C@H](C)O1 | cell-free assay | competition with immobilised ligand | 0.1 µM | 98%
O=C(c1ccc(Nc2nccc(-c3cc4ccccc4s3)n2)cc1)N1CCC(N2CCCC2)CC1 | binding | competition with immobilised ligand | 1 µM | 100%
Cn1nc(C(=O)NCc2ccc(C(=O)O)cc2)cc1-c1ccc2[nH]ccc2c1 | cell-free assay | competition with immobilised ligand | 0.1 µM | 94%
O=C(NCC1CCOCC1)c1n[nH]cc1NC(=O)c1c(F)cccc1F | binding | competition with immobilised ligand | 1 µM | 87%
N[C@H]1CCN(c2nccc(-c3cnn4ncccc34)n2)C1 | binding | – | 1 µM | 100%
CO[C@@H](C)c1c(Nc2ccc([C@H](N(C)C(=O)C3CCS(=O)(=O)CC3)C(F)(F)F)cc2)cnc2cc(Cl)nn12 | cell-free assay | competition with immobilised ligand | 1 µM | 100%
C[C@@H]1CCN(c2nccc(-c3cnn4ncccc34)n2)C1 | binding | – | 1 µM | 88%
O=C(NCCCN1CCOCC1)c1ccc(Nc2ncc(Cl)c(-c3ccc(Cl)s3)n2)cc1 | binding | competition with immobilised ligand | 1 µM | 100%
CN(C)c1ncc(F)c(-c2cnn3ncccc23)n1 | binding | – | 1 µM | 82%
C[C@@H](c1ccc(-n2cnc3c(N)ncnc32)cc1)N1CCc2nn(C)c(Cc3ccccc3)c2C1=O | binding | competition with immobilised ligand | 0.1 µM | 91%
Cc1c(C(=O)O)cc(-c2ccc(C3CCNCC3)cc2)c2ccc(-c3ccc(C(F)(F)F)cc3)cc12 | binding | competition with immobilised ligand | 1 µM | 100%
CC1CCCN1c1nccc(-c2cnn3ncccc23)n1 (stereo not shown) | binding | – | 1 µM | 95%
C=CC(=O)N1CCC(C(=O)NCC(=O)N2CCN(c3nc(-c4cnc(N)nc4C(F)F)nc(N4CCOCC4)n3)CC2)CC1 | binding | competition with immobilised ligand | 1 µM | 98%
Cn1nc(C(F)(F)F)cc1-c1cnc(N2CCc3cc(S(=O)(=O)Nc4c(F)cc(Cl)cc4F)cc(N4CCCC4=O)c32)nc1 | cell-free assay | competition with immobilised ligand | 1 µM | 100%
c1cnn2ncc(-c3ccnc(N4CCC45COC5)n3)c2c1 | binding | – | 1 µM | 100%
CNC(=O)[C@@H]1CC[C@@H](n2c(-c3ccc4cnccc4c3)nc3ccc(C(=O)NCc4cccc(C(N)=O)c4)cc32)C1 | binding | competition with immobilised ligand | 1 µM | 91%
O=C(NCCCN1CCOCC1)c1ccc(Nc2nccc(-c3cc4ccccc4s3)n2)cc1 | binding | competition with immobilised ligand | 1 µM | 89%
CCCOc1ccc([C@H]2[C@H](C(=O)O)[C@@H](c3ccc4c(c3)OCO4)CN2CC(=O)Nc2c(CC)cccc2CC)cc1 | cell-free assay | competition with immobilised ligand | 1 µM | 100%
CN(C)c1nccc(-c2cnc3ncccn23)n1 | binding | – | 1 µM | 81%
COc1cnc(Nc2cccc(S(N)(=O)=O)c2)nc1N1CCN(c2ccccc2)C(=O)C1 | binding | competition with immobilised ligand | 1 µM | 100%
Cc1cnn2ncc(-c3ccnc(N(C)C)n3)c2c1 | binding | – | 1 µM | 100%
CCN1CCN(Cc2ccc(C(=O)Nc3ccc(C)c(Oc4ccc5c(c4)CC(=O)N5)c3)cc2C(F)(F)F)CC1 | binding | competition with immobilised ligand | 1 µM | 100%
